# According to ChEMBL document CHEMBL1122985, “Synthesis and evaluation of N,N'-bis(arylsulfonyl)hydrazines as antineoplastic agents” (1985):
# What was measured:
# Format in all cases: functional
# [1] = tested on: Mus musculus; test: Percent change in the weight after administering a dose of 150 mg/kg to mice bearing L1210 leukemia
# Method in brief: (§1)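 L1210 ascites cells were propagated in CDF₁ mice and 0.1 mL of a suspension at 10⁶ cells/mL in isotonic saline was implanted ip. Compound was given ip once daily for 6 consecutive days starting 24 h after implantation, as a fine suspension in Tween 80/saline (0.5 mL). Groups of five were used, with vehicle controls. The read-out was average body-weight change from onset to end of therapy.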
# [2] = tested on: Mus musculus; test: Percentage of average survival time of control/treated mice bearing the L1210 leukemia at a dose 150 mg/kg
# Method in brief: (§2)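 L1210 ascites cells passaged in CDF1 mice, taken from 7-day donors, spun, diluted 10-fold in isotonic saline and set to 10^6 cells/mL by Coulter count; 0.1 mL given ip. Compound suspended in 2–3 drops 20% aqueous Tween 80 plus isotonic saline, 0.5 mL ip once daily for 6 days from 24 h after implant. Groups of five; vehicle-injected controls. %T/C = treated/control mean survival ×100.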
# [3] = tested on: Mus musculus; test: Average survival time of control mice bearing L1210 leukemia at a dose 50 mg/kg; method in brief: as §2
# [4] = tested on: Mus musculus; test: Average survival time of treated mice bearing the L1210 leukemia at a dose 100 mg/kg; method in brief: as §2
# [5] = tested on: Mus musculus; test: Average survival time of treated mice bearing the L1210 leukemia at a dose 50 mg/kg; method in brief: as §2
# [6] = tested on: Mus musculus; test: Percent change in the weight after administering a dose of 50 mg/kg to mice bearing L1210 leukemia; method in brief: as §1
# [7] = tested on: Mus musculus; test: Percentage of average survival time of control/treated mice bearing the L1210 leukemia at a dose 50 mg/kg; method in brief: as §2
# [8] = tested on: Mus musculus; test: Percent change in the weight after administering a dose of 100 mg/kg to mice bearing L1210 leukemia; method in brief: as §1
# [9] = tested on: Mus musculus; test: Percentage of average survival time of control/treated mice bearing the L1210 leukemia at a dose 100 mg/kg; method in brief: as §2
# [10] = tested on: Mus musculus; test: Average survival time of treated mice bearing the L1210 leukemia at a dose 150 mg/kg; method in brief: as §2
# [11] = tested on: Mus musculus; test: Average survival time of mice bearing L1210 leukemia at a dose 50 mg/kg; method in brief: as §2
# [12] = tested on: Mus musculus; test: Percentage of average survival time of control/treated mice bearing sarcoma 180 at a dose 50 mg/kg
# [13] = tested on: Mus musculus; test: Percentage of average survival time of control/treated mice bearing sarcoma 180 at a dose 100 mg/kg
# [14] = tested on: Mus musculus; test: Percentage of average survival time of control/treated mice bearing P388 leukemia at a dose 150 mg/kg
smiles,measurement,setting,value
O=S(=O)(NNS(=O)(=O)c1ccccc1)c1ccccc1,Average weight change,[1],0.8%
same,T/C,[2],101%
same,Survival time,[3],9.5 days
same,Survival time,[4],9.2 days
same,Survival time,[5],9.2 days
same,Average weight change,[6],-0.3%
same,T/C,[7],97%
same,Average weight change,[8],5.8%
same,T/C,[9],97%
same,Survival time,[10],9.6 days
Cc1ccc(S(=O)(=O)NN(C)S(=O)(=O)c2ccc(C)cc2)cc1,Survival time,[3],9.5 days
same,Survival time,[11],14 days
same,T/C,[12],197%
same,Average weight change,[6],3.7%
same,Average weight change,[8],0.8%
CN(NS(=O)(=O)c1ccc(Cl)cc1)S(=O)(=O)c1ccc(Cl)cc1,Average weight change,[1],6.9%
same,Survival time,[3],9.5 days
same,Survival time,[5],11.4 days
same,Average weight change,[6],4%
same,T/C,[7],120%
same,Average weight change,[8],1.3%
same,T/C,[9],124%
CN(NS(=O)(=O)c1ccc2ccccc2c1)S(=O)(=O)c1ccc2ccccc2c1,Average weight change,[1],4.1%
same,Survival time,[3],9 days
same,Average weight change,[6],3%
same,Average weight change,[8],-3.3%
same,Survival time,[10],9 days
CN(NC(=O)c1ccccc1)C(=O)c1ccccc1,Average weight change,[1],-2%
same,T/C,[2],97%
same,Survival time,[3],9.5 days
same,Survival time,[4],9.2 days
same,Survival time,[5],9.2 days
same,Average weight change,[6],2.5%
same,T/C,[7],97%
same,Average weight change,[8],-2%
same,T/C,[9],97%
same,Survival time,[10],9.2 days
CN(NS(=O)(=O)c1ccccc1)S(=O)(=O)c1ccccc1,T/C,[13],203%
same,Average weight change,[1],-13.5%
same,Survival time,[3],9 days
same,Average weight change,[6],-4.8%
same,Average weight change,[8],-5.2%
same,Survival time,[10],9.4 days
COc1ccc(S(=O)(=O)NN(C)S(=O)(=O)c2ccc(OC)cc2)cc1,Average weight change,[1],4.1%
same,Survival time,[3],9 days
same,T/C,[14],136%
same,Average weight change,[6],1.9%
same,Average weight change,[8],-1.6%
